Measurements of several laboratories.
Protocols differ between the studies behind these lines.
Cell line: MDA-MB-231
Read-out: cell growth or viability

Structure (SMILES)	method	concentration	time	quantity	value
COc1cc2c(cc1O)CCN(Cc1cccc(OC)c1OC)C2	WST-1	–	96 h	GI50	> 100 µM
Clc1ccc(Cn2c(-c3ccc(Cl)cc3)nc3ccccc32)cc1	MTT	–	–	IC50	7.48 µM
COc1ccc(-c2cn(-c3cc(=O)oc4ccc(Br)cc34)nn2)cc1	imaging	–	72 h	CC50	10.7 µM
CCc1cc(CN2CCc3cc(OS(N)(=O)=O)c(OC)cc3C2)cc(CC)c1CC	WST-1	–	96 h	GI50	5.7 µM
COc1cc2c(cc1OS(N)(=O)=O)CCN(Cc1cccc(C(C)=O)c1)C2	WST-1	–	96 h	GI50	0.983 µM
COc1ccc(-c2nc3ccc(C)cc3[nH]2)cc1O	MTT	–	48 h	IC50	55.1 µM
COc1cc2c(cc1O)CCN(Cc1cccc(OC(C)C)c1)C2	WST-1	–	96 h	GI50	86 µM
C[C@]1(c2nc3c(C(N)=O)cccc3[nH]2)CCCN1	ATP luminescence	–	7 days	EC50	> 10 µM
COc1cc2c(cc1OS(N)(=O)=O)CCN(Cc1cccc(C#N)c1)C2	WST-1	–	96 h	GI50	4.7 µM
Cc1ccc2nc(-c3ccc(Cl)cc3)n(Cc3ccccc3Cl)c2c1	MTT	–	–	IC50	74.2 µM
O=C1CCCCC1=C1Sc2nc3ccc(S(=O)(=O)N4CCCC4)cc3nc2S1	MTT	100 µM	24 h	viability	8.2%
COc1cc2c(cc1OS(N)(=O)=O)CCN(Cc1cccc([N+](=O)[O-])c1)C2	WST-1	–	96 h	GI50	1.91 µM
COc1cccc(-c2nc3ccccc3n2Cc2ccccc2)c1	MTT	–	–	IC50	43.3 µM
CCc1cccc(CN2CCc3cc(OS(N)(=O)=O)c(OC)cc3C2)c1	WST-1	–	96 h	GI50	8 µM
COc1ccc(-c2nc3ccc(C)cc3[nH]2)cc1OC	MTT	–	48 h	IC50	52.6 µM
N#CC(C(=O)Nc1cccc(C(F)(F)F)c1)=C1Sc2nc3ccc(S(=O)(=O)N4CCCC4)cc3nc2S1	MTT	3.125 µM	24 h	viability	77.1%
Cc1ccc2nc(-c3ccc(Cl)c(Cl)c3)[nH]c2c1	MTT	–	48 h	IC50	60.2 µM
CC/C(=C(\c1ccccc1)c1ccc(OCCN(C)C)cc1)c1ccccc1	ATP luminescence	–	72 h	EC90	33.4 µM
COc1cc2c(cc1O)CCN(Cc1cc(Cl)c(OC)c(OC)c1)C2	WST-1	–	96 h	GI50	0.4 µM
O=C(c1cc(Cc2n[nH]c(=O)c3ccccc23)ccc1F)N1CCN(C(=O)C2CC2)CC1	ATP luminescence	–	7 days	EC50	~5 µM
CCOC(=O)C(C(C)=O)=C1Sc2nc3ccc(S(=O)(=O)N4CCCC4)cc3nc2S1	MTT	100 µM	24 h	viability	3.7%
CCOc1cc(CN2CCc3cc(O)c(OC)cc3C2)cc(OCC)c1OCC	WST-1	–	96 h	GI50	> 100 µM
C[C@]12CC[C@@H]3c4ccc(O)cc4CC[C@H]3[C@@H]1CC[C@@H]2O	ATP luminescence	–	72 h	EC50	35.8 µM
c1ccc2[nH]c(-c3ccncc3)nc2c1	MTT	–	48 h	IC50	> 100 µM
CCOc1cccc(CN2CCc3cc(O)c(OC)cc3C2)c1	WST-1	–	96 h	GI50	> 100 µM
C=CCn1c(-c2ccc(OC)c(OC)c2)nc2ccccc21	MTT	–	–	IC50	31.2 µM
COc1cccc2c1C(=O)c1c(O)c3c(c(O)c1C2=O)C[C@@](O)(C(=O)CO)C[C@@H]3O[C@H]1C[C@H](N)[C@H](O)[C@H](C)O1	MTT	3.125 µM	24 h	viability	52.6%
COc1cc2c(cc1OS(N)(=O)=O)CCN(Cc1cccc(O)c1)C2	WST-1	–	96 h	GI50	41 µM
